According to ChEMBL document CHEMBL4028848, “Discovery of N-{4-[5-(4-Fluorophenyl)-3-methyl-2-methylsulfanyl-3H-imidazol-4-yl]-pyridin-2-yl}-acetamide (CBS-3595), a Dual p38α MAPK/PDE-4 Inhibitor with Activity against TNFα-Related Diseases” (J Med Chem, 2017):
Several values for one entry are separate records, joined by “and”; a condition that tells them apart may be missing. Identical values can stand only once. One block for each compound: values may come before it. Activity calls are given as the source filed them. The calls are words filed in the database; no cut-off is given here.

Legend:
Homo sapiens [1] = species: Homo sapiens; assay: Inhibition of PDE4 in human U937 cells assessed as [3H]cAMP hydrolysis at 10 uM relative to control; type: cell-based
Rattus norvegicus [2] = assay: In vivo inhibition of P38 MAPKalpha in Lewis rat assessed as decrease in LPS-stimulated TNFalpha level in serum at 10 mg/kg, po pretreated for 1 hr followed by LPS addition measured after 1.5 hrs post dose relative to control; type: functional
In short: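 Lewis rats, n = 8/group: females dosed orally at 10 mg/kg at −1, −3 or −5 h relative to LPS challenge, plus one male group dosed at −1 h. Male and female vehicle controls were given at −1 h. Serum TNFα was measured after LPS and compared with vehicle.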

[3] = target: Mitogen-activated protein kinase 14 (Homo sapiens, UniProt Q16539); assay: Inhibition of p38alpha MAPK (unknown origin) at 1 uM relative to control
Chain of Mitogen-activated protein kinase 14 (Q16539 whole entry): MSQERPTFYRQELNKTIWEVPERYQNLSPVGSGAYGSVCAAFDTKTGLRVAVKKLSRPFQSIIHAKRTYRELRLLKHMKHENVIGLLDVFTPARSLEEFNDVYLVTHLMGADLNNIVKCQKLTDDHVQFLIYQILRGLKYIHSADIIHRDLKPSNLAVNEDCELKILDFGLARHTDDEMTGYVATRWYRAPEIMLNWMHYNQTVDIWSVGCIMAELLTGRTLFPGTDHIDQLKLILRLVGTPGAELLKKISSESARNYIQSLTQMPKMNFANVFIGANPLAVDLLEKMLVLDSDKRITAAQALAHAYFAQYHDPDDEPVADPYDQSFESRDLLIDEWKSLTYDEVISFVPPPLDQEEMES

Homo sapiens [4] = assay: Cmax in human assessed as roflumilast N-oxide formation at 0.5 mg, po administered as single dose; type: ADME, organism-based; parameters: dose 0.5 mg, route oral; conditions: in vivo
Homo sapiens [5] = species: Homo sapiens; assay: Inhibition of PDE4 in human U937 cells assessed as [3H]cAMP hydrolysis at 1 uM relative to control; type: cell-based
[6] = Cmax in human at 0.5 mg, po administered as single dose; type: ADME, organism-based; parameters: dose 0.5 mg, route oral; conditions: in vivo
[7] = Fraction unbound in human plasma; type: ADME, cell-free
In short: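 Plasma protein binding measured in human, Sprague–Dawley rat and Cynomolgus monkey plasma at 1, 10 and 30 μM compound. Reported as unbound fraction (%).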

[8] = AUC (infinity) in human at 0.5 mg, po administered as single dose; type: ADME, organism-based; parameters: dose 0.5 mg, time infinity, route oral; conditions: in vivo
Homo sapiens [9] = assay: AUC (infinity) in human assessed as roflumilast N-oxide formation at 0.5 mg, po administered as single dose; type: ADME, organism-based; parameters: dose 0.5 mg, route oral, time infinity; conditions: in vivo
Homo sapiens [10] = species: Homo sapiens; assay: Inhibition of PDE4 in LPS-stimulated human whole blood assessed as decrease in leukotriene B4 level in plasma
[11] = Drug level in cynomolgus monkey liver microsomes treated with CBS-3595 at 10 to 100 uM; type: ADME, Macaca fascicularis, microsome
In short: (§1)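 Test compound incubated at 10, 30 and 100 μM with liver microsomes from rat, Cynomolgus monkey or human, and metabolites monitored.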

Liver [12] = assay: Drug level in human liver microsomes treated with CBS-3595 at 10 to 100 uM; type: ADME, microsome; in short: as §1
Liver [13] = assay: Drug level in rat liver microsomes treated with CBS-3595 at 10 to 100 uM; type: ADME, microsome; in short: as §1
[14] = Ratio of Cmax in Wistar rat at 30 mg/kg, po administered as single dose via gavage to IC50 for P38 MAPKalpha in LPS-stimulated human whole blood assessed as decrease in TNFalpha level
Rattus norvegicus [15] = assay: Toxicity in Wistar rat assessed as effect on composition of blood cells at 100 to 2500 mg/kg, po administered for 48 hrs followed by administration of 300 mg/kg, bid for 7 days starting 8 hrs interval between first and second dose measured after 7 days; type: organism-based; conditions: in vivo, 168 h
In short: (§2)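 Wistar rats, maximum-tolerated-dose estimate in two steps. Step one: single oral doses of 100 (n = 1), 500 (n = 1) and 2500 mg/kg (n = 3), with clinical signs watched for 48 h. Step two: 300 mg/kg (n = 5) twice daily for 7 days, second dose 8 h after the first. After 7 days, body weight gain, blood cell number and composition, liver enzymes, and macroscopic liver and spleen were recorded.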

Rattus norvegicus [16] = assay: Toxicity in Wistar rat assessed as effect on microscopic appearance of spleen at 100 to 2500 mg/kg, po administered for 48 hrs followed by administration of 300 mg/kg, bid for 7 days starting 8 hrs interval between first and second dose measured after 7 days; type: organism-based; conditions: in vivo, 168 h
Rattus norvegicus [17] = assay: Toxicity in Wistar rat assessed as effect on number of blood cells at 100 to 2500 mg/kg, po administered for 48 hrs followed by administration of 300 mg/kg, bid for 7 days starting 8 hrs interval between first and second dose measured after 7 days; type: organism-based; conditions: in vivo, 168 h; in short: as §2
[18] = AUC (0 to t) in Wistar rat at 30 mg/kg, po administered as single dose via gavage by LC-MS/MS analysis; type: ADME, organism-based; conditions: in vivo
In short: (§3)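 Male and female Wistar rats received a single oral gavage of 30 mg/kg. Parameters are given as the mean of the two sexes.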

CYP1A2 = CYP1A2 (Homo sapiens, UniProt P05177); assay: Inhibition of CYP1A2 (unknown origin) at 10 uM by fluorimetric assay relative to control; type: ADME
Chain of CYP1A2 (P05177 whole entry): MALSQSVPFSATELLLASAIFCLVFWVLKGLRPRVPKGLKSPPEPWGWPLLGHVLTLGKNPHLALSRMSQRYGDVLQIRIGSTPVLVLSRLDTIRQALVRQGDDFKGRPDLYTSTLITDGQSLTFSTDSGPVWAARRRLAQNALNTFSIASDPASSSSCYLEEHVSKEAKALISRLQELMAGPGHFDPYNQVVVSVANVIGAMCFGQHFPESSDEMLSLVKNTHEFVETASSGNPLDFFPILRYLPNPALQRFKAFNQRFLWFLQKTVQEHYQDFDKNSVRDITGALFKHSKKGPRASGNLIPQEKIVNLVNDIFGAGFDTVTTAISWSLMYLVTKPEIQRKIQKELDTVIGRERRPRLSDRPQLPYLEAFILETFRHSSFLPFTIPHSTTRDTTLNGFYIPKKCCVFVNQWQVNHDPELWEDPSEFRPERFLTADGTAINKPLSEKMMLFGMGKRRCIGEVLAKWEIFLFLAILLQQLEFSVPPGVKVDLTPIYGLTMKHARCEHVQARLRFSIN
In short: (§4)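 CYP1A2, CYP2C9, CYP2C19, CYP3A4 and CYP2D6 were tested as a panel for cytochrome P450 interaction.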

[19] = Cmax in Wistar rat at 30 mg/kg, po administered as single dose via gavage by LC-MS/MS analysis; type: ADME, organism-based; parameters: dose 30 mg/kg, route oral; conditions: in vivo; in short: as §3
Rattus norvegicus [20] = assay: Toxicity in Wistar rat assessed as death at 100 to 2500 mg/kg, po administered for 48 hrs followed by administration of 300 mg/kg, bid for 7 days with 8 hrs interval between first and second dose measured after 7 days; type: organism-based; conditions: in vivo, 168 h; in short: as §2
Rattus norvegicus [21] = assay: Toxicity in Wistar rat assessed as effect on microscopic appearance of liver at 100 to 2500 mg/kg, po administered for 48 hrs followed by administration of 300 mg/kg, bid for 7 days starting 8 hrs interval between first and second dose measured after 7 days; type: organism-based; conditions: in vivo, 168 h
Mus musculus [22] = assay: Antiarthritic activity in DBA/1 mouse assessed as decrease in collagen-induced arthritic score at 50 mg/kg, bid administered on day 22 post second injection of type 2 collagen; type: functional, organism-based
In short: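 Collagen-induced arthritis in male DBA/1 mice. Dosing at 50 mg/kg b.i.d. began on day 22, one day after the second (boost) injection of type II collagen.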

[23] = target: Mitogen-activated protein kinase 10 (Homo sapiens) (UniProt P53779); assay: Inhibition of human recombinant full length N-terminal His6 tagged JNK3 expressed in Sf21 cells at 10 uM relative to control
Chain of Mitogen-activated protein kinase 10 (Homo sapiens) (P53779 whole entry): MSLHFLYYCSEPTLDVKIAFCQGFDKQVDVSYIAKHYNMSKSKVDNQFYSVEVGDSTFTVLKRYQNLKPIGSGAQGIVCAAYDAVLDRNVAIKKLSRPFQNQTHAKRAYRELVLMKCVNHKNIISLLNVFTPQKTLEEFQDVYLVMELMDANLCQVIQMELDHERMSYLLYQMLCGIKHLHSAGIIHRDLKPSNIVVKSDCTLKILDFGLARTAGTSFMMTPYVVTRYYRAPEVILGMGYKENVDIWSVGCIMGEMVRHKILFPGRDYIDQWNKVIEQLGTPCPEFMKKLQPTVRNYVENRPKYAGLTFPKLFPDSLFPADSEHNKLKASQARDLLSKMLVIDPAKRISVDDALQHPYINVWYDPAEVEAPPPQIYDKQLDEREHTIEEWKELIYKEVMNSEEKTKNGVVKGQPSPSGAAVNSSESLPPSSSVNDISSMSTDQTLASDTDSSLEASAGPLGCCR

Rattus norvegicus [24] = assay: Protection against LPS-induced endotoxemia in Wistar rat assessed as inhibition of plasma TNFalpha level at 10 mg/kg, po pretreated for 1 hr followed by LPS addition measured after 90 mins relative to control; type: functional
[25] = Fraction unbound in human plasma at 5 uM by equilibrium dialysis relative to control; type: ADME, cell-free
[26] = Half life in Wistar rat at 30 mg/kg, po administered as single dose via gavage by LC-MS/MS analysis; type: ADME, organism-based; conditions: in vivo
In short: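 Single oral gavage dose of 30 mg/kg given to male and female Wistar rats. PK parameters are reported as the mean of males and females.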

CYP2C9 = CYP2C9 (Homo sapiens, UniProt P11712); assay: Inhibition of CYP2C9 (unknown origin) at 10 uM by fluorimetric assay relative to control; type: ADME; in short: as §4
Chain of CYP2C9 (P11712 whole entry): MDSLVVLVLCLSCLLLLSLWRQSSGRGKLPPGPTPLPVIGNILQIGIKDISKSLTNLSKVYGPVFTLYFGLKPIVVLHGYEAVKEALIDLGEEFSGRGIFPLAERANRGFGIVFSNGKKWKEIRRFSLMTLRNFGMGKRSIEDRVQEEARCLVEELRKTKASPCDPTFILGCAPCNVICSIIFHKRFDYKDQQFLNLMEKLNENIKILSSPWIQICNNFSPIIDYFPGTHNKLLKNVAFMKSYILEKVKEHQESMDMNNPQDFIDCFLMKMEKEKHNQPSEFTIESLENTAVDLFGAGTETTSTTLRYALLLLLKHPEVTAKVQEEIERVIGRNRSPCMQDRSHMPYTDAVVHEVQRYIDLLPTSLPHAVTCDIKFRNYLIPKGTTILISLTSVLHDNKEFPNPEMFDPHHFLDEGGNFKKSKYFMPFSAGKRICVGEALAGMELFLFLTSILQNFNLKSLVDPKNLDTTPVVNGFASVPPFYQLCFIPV

Rattus norvegicus [27] = assay: Toxicity in Wistar rat assessed as change in body weight at 100 to 2500 mg/kg, po administered for 48 hrs followed by administration of 300 mg/kg, bid for 7 days starting 8 hrs interval between first and second dose measured after 7 days; type: organism-based; conditions: in vivo, 168 h; in short: as §2
CYP2D6 = CYP2D6 (Homo sapiens, UniProt P10635); assay: Inhibition of CYP2D6 (unknown origin) at 10 uM by fluorimetric assay relative to control; type: ADME; in short: as §4
Chain of CYP2D6 (P10635 whole entry): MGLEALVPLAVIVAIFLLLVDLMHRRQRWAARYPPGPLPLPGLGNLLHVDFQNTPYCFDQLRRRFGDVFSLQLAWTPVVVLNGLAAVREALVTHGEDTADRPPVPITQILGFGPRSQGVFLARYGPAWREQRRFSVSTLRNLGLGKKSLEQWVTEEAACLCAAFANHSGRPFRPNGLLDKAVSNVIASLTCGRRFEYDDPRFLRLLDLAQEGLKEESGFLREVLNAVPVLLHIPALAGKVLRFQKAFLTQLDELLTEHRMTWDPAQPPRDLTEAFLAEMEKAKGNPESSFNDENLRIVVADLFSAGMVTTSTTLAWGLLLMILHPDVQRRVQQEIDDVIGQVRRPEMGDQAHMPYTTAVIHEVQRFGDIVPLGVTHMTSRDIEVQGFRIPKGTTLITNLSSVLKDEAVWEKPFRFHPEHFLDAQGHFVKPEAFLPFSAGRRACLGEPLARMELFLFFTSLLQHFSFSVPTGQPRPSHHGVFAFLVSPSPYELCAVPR

Rattus norvegicus [28] = assay: Toxicity in Wistar rat assessed as effect on liver enzyme at 100 to 2500 mg/kg, po administered for 48 hrs followed by administration of 300 mg/kg, bid for 7 days starting 8 hrs interval between first and second dose measured after 7 days; type: organism-based; conditions: in vivo, 168 h; in short: as §2
[29] = target: Mitogen-activated protein kinase 11 (Homo sapiens) (UniProt Q15759); assay: Inhibition of p38beta (unknown origin) at 10 uM relative to control
Chain of Mitogen-activated protein kinase 11 (Homo sapiens) (Q15759 whole entry): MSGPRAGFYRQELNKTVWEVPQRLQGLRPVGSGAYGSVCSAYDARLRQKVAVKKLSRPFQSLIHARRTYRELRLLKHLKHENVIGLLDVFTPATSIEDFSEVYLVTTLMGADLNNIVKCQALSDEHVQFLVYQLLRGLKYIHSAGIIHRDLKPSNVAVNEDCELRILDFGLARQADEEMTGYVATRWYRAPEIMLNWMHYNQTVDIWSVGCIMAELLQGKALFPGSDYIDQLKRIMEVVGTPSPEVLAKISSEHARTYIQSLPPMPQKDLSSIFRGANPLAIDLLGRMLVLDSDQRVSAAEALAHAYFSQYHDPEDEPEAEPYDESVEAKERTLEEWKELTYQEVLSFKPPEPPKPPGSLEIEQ

CYP2C19 = CYP2C19 (Homo sapiens, UniProt P33261); assay: Inhibition of CYP2C19 (unknown origin) at 10 uM by fluorimetric assay relative to control; type: ADME; in short: as §4
Chain of CYP2C19 (P33261 whole entry): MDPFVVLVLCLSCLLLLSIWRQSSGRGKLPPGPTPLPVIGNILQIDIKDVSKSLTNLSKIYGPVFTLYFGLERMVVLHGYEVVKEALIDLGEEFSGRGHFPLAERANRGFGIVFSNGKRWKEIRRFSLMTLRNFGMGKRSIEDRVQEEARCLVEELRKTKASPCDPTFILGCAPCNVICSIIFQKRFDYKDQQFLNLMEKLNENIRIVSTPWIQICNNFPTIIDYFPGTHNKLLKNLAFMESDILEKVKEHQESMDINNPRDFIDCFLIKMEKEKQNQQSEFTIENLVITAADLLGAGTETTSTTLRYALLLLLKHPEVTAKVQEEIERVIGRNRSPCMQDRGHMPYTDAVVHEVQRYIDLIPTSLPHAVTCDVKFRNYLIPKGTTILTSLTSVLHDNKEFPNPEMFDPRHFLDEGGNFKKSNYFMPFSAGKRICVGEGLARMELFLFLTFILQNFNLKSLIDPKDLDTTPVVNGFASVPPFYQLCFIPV

[30] = Tmax in Wistar rat at 30 mg/kg, po administered as single dose via gavage by LC-MS/MS analysis; type: ADME, organism-based; conditions: in vivo
In short: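 Male and female Wistar rats each received a single 30 mg/kg oral gavage dose. Tmax is the mean of males and females.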

Mus musculus [31] = assay: Toxicity in DBA/1 mouse model of collagen-induced arthritis at 50 mg/kg, bid administered on day 22 post second injection of type 2 collagen; type: organism-based; conditions: in vivo
In short: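 Male DBA/1 mice with collagen-induced arthritis were dosed at 50 mg/kg b.i.d. starting on day 22, 1 day after the type II collagen boost. Animals were monitored for signs of toxicity, including body weight loss relative to controls.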

[32] = target: Voltage-gated inwardly rectifying potassium channel KCNH2 (Homo sapiens, UniProt Q12809); assay: Inhibition of human ERG expressed in HEK293 cells by patch clamp method; type: cell-based
Chain of Voltage-gated inwardly rectifying potassium channel KCNH2 (Q12809 whole entry): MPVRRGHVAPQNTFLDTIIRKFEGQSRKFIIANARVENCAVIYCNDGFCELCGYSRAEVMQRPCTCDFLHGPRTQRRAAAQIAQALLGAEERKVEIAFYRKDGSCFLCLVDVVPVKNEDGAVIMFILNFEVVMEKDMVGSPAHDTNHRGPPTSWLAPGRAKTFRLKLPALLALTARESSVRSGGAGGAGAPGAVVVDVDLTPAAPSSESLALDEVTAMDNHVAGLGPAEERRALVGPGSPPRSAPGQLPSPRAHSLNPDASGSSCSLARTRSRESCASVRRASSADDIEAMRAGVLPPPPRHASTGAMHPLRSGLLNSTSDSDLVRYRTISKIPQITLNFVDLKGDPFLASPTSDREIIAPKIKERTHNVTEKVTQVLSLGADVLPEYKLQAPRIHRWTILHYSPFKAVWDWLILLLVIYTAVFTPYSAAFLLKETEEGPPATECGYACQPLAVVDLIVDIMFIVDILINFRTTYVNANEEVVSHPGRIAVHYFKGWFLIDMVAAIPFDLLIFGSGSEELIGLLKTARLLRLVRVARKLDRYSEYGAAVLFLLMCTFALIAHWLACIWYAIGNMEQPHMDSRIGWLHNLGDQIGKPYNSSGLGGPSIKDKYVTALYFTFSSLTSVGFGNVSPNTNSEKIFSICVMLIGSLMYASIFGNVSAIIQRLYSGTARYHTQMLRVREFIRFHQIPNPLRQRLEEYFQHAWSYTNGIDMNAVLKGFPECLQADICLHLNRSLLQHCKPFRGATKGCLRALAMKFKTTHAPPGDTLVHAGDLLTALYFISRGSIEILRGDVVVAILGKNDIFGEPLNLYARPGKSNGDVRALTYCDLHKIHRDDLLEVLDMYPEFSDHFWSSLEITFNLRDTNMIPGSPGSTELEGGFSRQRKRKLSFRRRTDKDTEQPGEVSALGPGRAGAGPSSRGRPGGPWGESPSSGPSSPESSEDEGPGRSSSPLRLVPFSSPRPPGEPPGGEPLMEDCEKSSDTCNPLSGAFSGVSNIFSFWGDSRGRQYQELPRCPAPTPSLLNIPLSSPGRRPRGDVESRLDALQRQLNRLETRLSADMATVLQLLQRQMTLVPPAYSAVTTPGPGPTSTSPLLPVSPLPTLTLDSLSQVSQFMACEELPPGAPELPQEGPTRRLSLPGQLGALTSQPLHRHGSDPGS

CYP3A4 = CYP3A4 (Homo sapiens, UniProt P08684); assay: Inhibition of CYP3A4 (unknown origin) at 10 uM by fluorimetric assay relative to control; type: ADME; in short: as §4
Chain of CYP3A4 (P08684 whole entry): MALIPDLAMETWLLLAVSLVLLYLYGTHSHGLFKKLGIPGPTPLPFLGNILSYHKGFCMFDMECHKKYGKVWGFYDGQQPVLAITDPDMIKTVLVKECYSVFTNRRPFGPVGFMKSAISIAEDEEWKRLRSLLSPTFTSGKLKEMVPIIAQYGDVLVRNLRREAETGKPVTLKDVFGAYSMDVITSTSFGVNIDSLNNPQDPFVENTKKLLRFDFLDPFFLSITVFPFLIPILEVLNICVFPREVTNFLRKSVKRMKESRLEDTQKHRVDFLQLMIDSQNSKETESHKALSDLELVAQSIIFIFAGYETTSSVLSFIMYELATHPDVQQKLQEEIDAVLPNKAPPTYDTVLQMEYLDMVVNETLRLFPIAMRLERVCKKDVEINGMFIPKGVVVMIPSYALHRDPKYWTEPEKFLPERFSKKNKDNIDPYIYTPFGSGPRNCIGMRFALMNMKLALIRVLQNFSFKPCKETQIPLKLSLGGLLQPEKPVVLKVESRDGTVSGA

Compound: CS(=O)(=O)c1nc(-c2ccc(F)cc2)c(-c2ccnc(NC3CCOCC3)c2)[nH]1
inhibition (Homo sapiens [1]): 36% | inhibition in vivo at 10 mg/kg (Rattus norvegicus [2]): 21%

inhibition [3]: 11%
Compound: CC(=O)Nc1cc(-c2c(-c3ccc(F)cc3)nc([S@+](C)[O-])n2C)ccn1

Cmax (Homo sapiens [4]): 22.4 nM | Cmax [6]: 13.1 nM | fraction unbound [7]: 0.02 | AUC(0-inf) [8]: 0.0868 µM·h | AUC (Homo sapiens [9]): 0.8379 µM·h | inhibition (Homo sapiens [10]): Dose-dependent effect
Compound: O=C(Nc1c(Cl)cncc1Cl)c1ccc(OC(F)F)c(OCC2CC2)c1 [ROFLUMILAST]
inhibition in vivo at 10 mg/kg (Rattus norvegicus [2]): 67% | inhibition (Homo sapiens [5]): 94%

Drug metabolism [11]: Metabolite_Detected | Drug metabolism (Liver [12]): Metabolite_Detected | Drug metabolism (Liver [13]): Metabolite_Detected
Compound: CC(=O)Nc1cc(-c2c(-c3ccc(F)cc3)nc(S(C)(=O)=O)n2C)ccn1

Compound: CSc1nc(-c2ccc(F)cc2)c(-c2ccnc(NC(C)=O)c2)n1C
Ratio [14]: 12.5 | Activity (Rattus norvegicus [15]): Non-Toxic | Activity (Rattus norvegicus [16]): Non-Toxic | Activity (Rattus norvegicus [17]): Non-Toxic | AUC(0-t) [18]: 4930 ng·h/mL and 13.8 µM·h | inhibition at 10 µM (CYP1A2): 18% | Cmax [19]: 738 ng/mL and 2.07 µM | Activity (Rattus norvegicus [20]): Non-Toxic | Activity (Rattus norvegicus [21]): Non-Toxic | Activity (Mus musculus [22]): Active | inhibition [23]: > 70% | inhibition in vivo at 10 mg/kg (Rattus norvegicus [24]): 97% | fraction unbound at 5 µM [25]: 0.037 | half-life [26]: 3 h | inhibition at 10 µM (CYP2C9): 46% | Activity (Rattus norvegicus [27]): Non-Toxic | inhibition at 10 µM (CYP2D6): 45% | Activity (Rattus norvegicus [28]): Non-Toxic | inhibition [29]: > 70% | inhibition at 10 µM (CYP2C19): 4% | Tmax [30]: 1 h | Activity (Mus musculus [31]): Non-Toxic | IC50 [32]: 28.6 µM | inhibition (INH) ([32]; human, hek293): Dose-dependent effect | inhibition at 10 µM (CYP3A4): -7%

Compound: O=C(Nc1c(Cl)c[n+]([O-])cc1Cl)c1ccc(OC(F)F)c(OCC2CC2)c1
fraction unbound [7]: 0.04
